14 compounds from ChEMBL document CHEMBL4024781, “Comprehensive Synthesis of Amino Acid-Derived Thiazole Peptidomimetic Analogues to Understand the Enigmatic Drug/Substrate-Binding Site of P-Glycoprotein” (J Med Chem, 2018) can be followed below.

Series [1] addresses T1, P-gp (ABCB1) (Homo sapiens, UniProt P08183). In words: Activation of human P-gp expressed in high five insect cell membrane vesicles by measuring the vanadate-sensitive ATPase activity of P-gp at 0.5 uM preincubated for 5 mins in the presence of sodium orthovanadate measured after 20 mins by colorimetric method. Particulars: read-out: Activity; call rule not given here.
The target of series [2] is T1, P-gp (ABCB1). In words: Inhibition of human P-gp expressed in high five insect cell membrane vesicles by measuring the vanadate-sensitive ATPase activity of P-gp at 2.5 uM preincubated for 5 mins in the presence of sodium orthovanadate measured after 20 mins by colorimetric method.
For series [3], the target named is T1, P-gp (ABCB1). Briefly: Inhibition of human P-gp expressed in high five insect cell membrane vesicles by measuring the vanadate-sensitive ATPase activity of P-gp at 0.5 uM preincubated for 5 mins in the presence of sodium orthovanadate measured after 20 mins by colorimetric method.
Series [4] deals with T1, P-gp (ABCB1). Briefly: Activation of human P-gp expressed in high five insect cell membrane vesicles by measuring the vanadate-sensitive ATPase activity of P-gp at 2.5 uM preincubated for 5 mins in the presence of sodium orthovanadate measured after 20 mins by colorimetric method. The settings on record: read-out: Activity.
For series [5], the target named is T2, ATP-dependent translocase ABCB1 (Homo sapiens, UniProt P08183). In words: Inhibition of human P-gp transfected in HEK293 cells assessed as potentiation of paclitaxel-induced cytotoxicity by measuring fold reduction in paclitaxel IC50 at 10 uM pre-incubated for 1 hr before paclitaxel addition and measured after 72 hrs by MTT assay. Format: cell-based. Particulars: hek293, 72 h. A digest of the protocol:
(§1)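 HEK293 cells stably transfected with ABCB1 or empty pcDNA3.1 vector, kept in G418. Seeded at 5000/well and grown 24 h, then given modulator at 10 μM for 1 h before serially diluted paclitaxel (up to 10 μM). MTT read at 570 nm after 72 h. Paclitaxel IC50 from four experiments in triplicate. Fold resistance = IC50 with modulator ÷ IC50 of paclitaxel alone in vector-control cells.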

Series [6] deals with T3, Cytochrome P450 3A4 (Homo sapiens, UniProt P08684). In words: Inhibition of CYP3A4 (unknown origin). Format: ADME.
The nature of series [7]: Cytotoxicity in P-gp tranfected HEK293 cells assessed as cell survival at 10 uM after 72 hrs by MTT assay. The settings on record: human, P-gp transfected HEK293 cells. Format: ADME, cell-based. A digest of the protocol:
(§2)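 HEK293 cells stably transfected with empty pcDNA3.1 vector or ABCB1 vector, kept in DMEM with 10% FBS, 1% penicillin/streptomycin, and 2 mg/mL G418 at 37°C in 5% CO2. Cells were seeded at 5000/well, and after 24 h treated with test compound alone, diluted from 10 mM DMSO stocks into medium. After 72 h, viability was read by MTT (4 mg/mL, 4 h), with formazan dissolved in DMSO and absorbance read at 570 nm.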
Background: Formazan colour is commonly taken as a measure of viable cells.

The target in series [8] is T1, P-gp (ABCB1). In words: Activation of human P-gp expressed in high five insect cell membrane vesicles by measuring the vanadate-sensitive ATPase activity of P-gp at 0.05 uM preincubated for 5 mins in the presence of sodium orthovanadate measured after 20 mins by colorimetric method. Particulars: read-out: Activity.
A further series concerns HEK293. In words: Potentiation of paclitaxel-induced cytotoxicity against parental HEK293-pcDNA 3.1 transfected cells assessed as fold reduction in paclitaxel IC50 at 10 uM pre-incubated for 1 hr before paclitaxel addition and measured after 72 hrs by MTT assay. Format: functional, Homo sapiens. An outline of the steps: as §1
A short description of series [9]: Cytotoxicity in parental HEK293-pcDNA 3.1 transfected cells assessed as cell survival at 10 uM after 72 hrs by MTT assay. It is filed as cell-based. The settings on record: human, parental HEK293 cells transfected with pcDNA 3.1. A digest of the protocol:
as §2

For series [10], the target named is T1, P-gp (ABCB1). In words: Displacement of [125I]-IAAP from human P-gp expressed in high five insect cell membrane vesicles at >5 uM preincubated for 10 mins followed by photocrosslinking for 10 mins by exposing under UV light for 10 mins by SDS-PAGE based method. The settings on record: probe [125I]-IAAP, read-out: Imax. An outline of the steps: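 Membrane vesicles (65–75 μg protein/100 μL) incubated with compound (0–5 or 0–10 μM) in 50 mM MES-Tris pH 6.8, 150 mM NaCl, 37 °C 10 min, then moved to 4 °C. 4–5 nM [125I]-IAAP (2200 Ci/mmol) added under subdued light, cross-linked at 366 nm UV 10 min. P-gp band incorporation quantified after SDS-PAGE, DMSO-only sample = 100%.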

For series [11], the target named is T2, ATP-dependent translocase ABCB1. In words: Displacement of [125I]-IAAP from human P-gp expressed in high five insect cell membrane vesicles preincubated for 10 mins followed by photocrosslinking for 10 mins by exposing under UV light for 10 mins by SDS-PAGE based method. The settings on record: for inhibition (INH): human, 10 min. An outline of the steps:
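Membrane vesicles from P-gp-expressing High Five insect cells (65–75 μg protein/100 μL) incubated with compound (0–5 or 0–10 μM) in 50 mM MES-Tris pH 6.8, 150 mM NaCl, 37 °C, 10 min; moved to 4 °C, 4–5 nM [125I]-IAAP added under subdued light; 366 nm UV 10 min; P-gp band incorporation quantified after SDS-PAGE, DMSO-only as 100%.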

The target of series [12] is T4, CYP3A4 (Homo sapiens, UniProt P08684). Briefly: (§3) Inhibition of CYP3A4 (unknown origin) at 25 uM by fluorescence based-vivid CYP450 green screening kit based assay. Format: ADME.
Series [13] has as its target T4, CYP3A4. In words: Inhibition of CYP3A4 (unknown origin) at 50 uM by fluorescence based-vivid CYP450 green screening kit based assay. It is filed as ADME.
Series [14] addresses T1, P-gp (ABCB1). In words: Inhibition of human P-gp expressed in high five insect cell membrane vesicles by measuring the vanadate-sensitive ATPase activity of P-gp at 0.05 uM preincubated for 5 mins in the presence of sodium orthovanadate measured after 20 mins by colorimetric method.
For series [15], the target named is T3, Cytochrome P450 3A4. The description is as §3. Format: ADME. Particulars: 25 µM.

T4 sequence (P08684 whole entry): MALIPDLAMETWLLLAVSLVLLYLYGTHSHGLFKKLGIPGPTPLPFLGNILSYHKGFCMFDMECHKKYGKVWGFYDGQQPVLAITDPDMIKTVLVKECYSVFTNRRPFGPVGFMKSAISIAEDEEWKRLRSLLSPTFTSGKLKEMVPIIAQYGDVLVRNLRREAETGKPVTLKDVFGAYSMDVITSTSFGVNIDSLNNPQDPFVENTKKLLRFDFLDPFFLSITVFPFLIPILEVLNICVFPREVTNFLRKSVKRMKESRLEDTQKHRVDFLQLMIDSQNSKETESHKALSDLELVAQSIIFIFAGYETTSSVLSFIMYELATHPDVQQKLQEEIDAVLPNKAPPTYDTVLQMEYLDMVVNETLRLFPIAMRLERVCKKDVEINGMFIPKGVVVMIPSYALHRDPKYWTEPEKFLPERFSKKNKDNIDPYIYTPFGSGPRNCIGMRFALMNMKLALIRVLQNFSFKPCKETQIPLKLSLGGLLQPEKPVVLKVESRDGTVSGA
T1 sequence (P08183 whole entry): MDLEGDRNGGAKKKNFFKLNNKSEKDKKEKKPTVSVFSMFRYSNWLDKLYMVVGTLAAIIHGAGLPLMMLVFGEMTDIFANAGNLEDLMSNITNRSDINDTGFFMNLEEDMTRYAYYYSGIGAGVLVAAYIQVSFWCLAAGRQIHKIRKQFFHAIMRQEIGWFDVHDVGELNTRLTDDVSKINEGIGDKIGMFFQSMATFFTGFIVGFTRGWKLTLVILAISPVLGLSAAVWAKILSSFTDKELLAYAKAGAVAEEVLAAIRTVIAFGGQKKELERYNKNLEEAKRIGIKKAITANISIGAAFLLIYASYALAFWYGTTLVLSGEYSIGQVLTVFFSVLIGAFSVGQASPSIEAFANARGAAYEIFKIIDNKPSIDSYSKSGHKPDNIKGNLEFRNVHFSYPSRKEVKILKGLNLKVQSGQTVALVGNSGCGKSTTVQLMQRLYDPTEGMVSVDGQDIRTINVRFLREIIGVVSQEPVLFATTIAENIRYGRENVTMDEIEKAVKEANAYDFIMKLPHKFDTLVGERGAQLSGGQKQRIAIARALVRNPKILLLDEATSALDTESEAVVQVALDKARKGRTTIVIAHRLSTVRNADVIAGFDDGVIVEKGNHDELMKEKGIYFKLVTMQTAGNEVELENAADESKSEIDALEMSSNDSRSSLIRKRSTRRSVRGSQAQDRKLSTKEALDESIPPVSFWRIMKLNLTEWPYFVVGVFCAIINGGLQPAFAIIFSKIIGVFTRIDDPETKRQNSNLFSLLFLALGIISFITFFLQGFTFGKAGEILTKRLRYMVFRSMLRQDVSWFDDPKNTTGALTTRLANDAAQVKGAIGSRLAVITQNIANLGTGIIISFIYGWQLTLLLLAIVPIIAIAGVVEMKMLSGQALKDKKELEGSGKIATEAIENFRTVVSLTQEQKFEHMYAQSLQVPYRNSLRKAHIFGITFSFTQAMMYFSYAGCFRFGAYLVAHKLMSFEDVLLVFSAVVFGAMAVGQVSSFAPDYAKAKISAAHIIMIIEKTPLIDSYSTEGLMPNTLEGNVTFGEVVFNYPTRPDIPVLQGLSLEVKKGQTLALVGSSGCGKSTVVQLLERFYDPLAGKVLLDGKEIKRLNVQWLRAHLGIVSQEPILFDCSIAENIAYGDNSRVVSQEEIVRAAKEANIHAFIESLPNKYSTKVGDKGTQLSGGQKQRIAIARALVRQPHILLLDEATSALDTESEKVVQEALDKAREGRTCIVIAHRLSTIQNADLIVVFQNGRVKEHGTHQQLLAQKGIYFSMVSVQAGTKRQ
T2 sequence (P08183 whole entry): as above
T3 sequence (P08684 whole entry): as the sequence (P08684 whole entry) above

Take `COc1cc(C(=O)NC(c2nc(C(=O)NC3CCC(C(F)(F)F)CC3)cs2)C(C)C)cc(OC)c1OC` (stereo not drawn): the activity at 20 min, 0.5 µM at P-gp (ABCB1) [1] was not above 10%. Further, the inhibition (usually the percentage by which the read-out fell short of the control) at 20 min, 2.5 µM at P-gp (ABCB1) [2] stood at 21.7%.
As for `COc1cc(C(=O)NC(Cc2ccc(O)cc2)c2nc(C(=O)NC3CCC(F)(F)CC3)cs2)cc(OC)c1OC` (stereo not drawn), the inhibition at 20 min, 0.5 µM at P-gp (ABCB1) [3] stood at 22.4%. Besides, the inhibition at 20 min, 2.5 µM at P-gp (ABCB1) [2] amounted to 23%.
On to `CC(C)[C@H](NC(=O)C1CCC(F)(F)CC1)c1nc(C(=O)NC2CCC(F)(F)CC2)cs1`, for which the activity at 20 min, 0.5 µM on P-gp (ABCB1) [1] is not above 10%. Moreover, the inhibition at 20 min, 2.5 µM at P-gp (ABCB1) [2] was found to be 16.4%.
For the compound `COc1cc(C(=O)N[C@H](c2nc(C(=O)NCC3CCC(F)(F)CC3)cs2)C(C)C)cc(OC)c1OC`, the inhibition at 20 min, 0.5 µM at P-gp (ABCB1) [3] came to 27%. Also, at P-gp (ABCB1) [4], the activity at 20 min, 2.5 µM worked out at 20.7%.
In the case of `COc1cc(C(=O)N[C@H](c2nc(C(=S)NC3CCC(F)(F)CC3)cs2)C(C)C)cc(OC)c1OC`, at P-gp (ABCB1) [3], the inhibition at 20 min, 0.5 µM is 37.4%. Moreover, at P-gp (ABCB1) [2], the inhibition at 20 min, 2.5 µM came out at 25.9%.
`COc1cc(C(=O)N[C@H](c2nc(C(=O)Nc3ccccc3C(=O)c3ccccc3)cs2)C(C)C)cc(OC)c1OC`: on P-gp (ABCB1) [1], the activity at 20 min, 0.5 µM was 83%. Moreover, the “fold change (FC)” value in [5] is 0.6; in the series with HEK293, 1. Besides, 8.23 µM corresponded to half-maximal inhibition at Cytochrome P450 3A4 [6] (IC50). Also, the viability at 72 h, 10 µM in [7] and in [9] was more than 80% throughout. Besides, the activity at 20 min, 0.05 µM at P-gp (ABCB1) [8] was 54%. Also, at P-gp (ABCB1) [4], the activity at 20 min, 2.5 µM worked out at 88%.
On to `COc1cc(C(=O)N[C@H](c2nc(C(=O)NC3CCC(F)(F)CC3)cs2)C(C)C)cc(OC)c1OC`, for which the Emax at 10 min at P-gp (ABCB1) [10] was determined as 90%. For the same compound, the “fold change (FC)” value (in series [5]; in the series with HEK293) was 0.6 throughout. Moreover, the IC50 (as a rule, the concentration at which inhibition is half-maximal) in series [11] stood at 0.1 µM. For the same compound, the “inhibition (INH)” value in series [11] is reported as “Dose-dependent effect”. For the same compound, the inhibition at 25 µM against CYP3A4 [12] came to 9.32%. Also, the inhibition at 50 µM on CYP3A4 [13] came to 28.7%. In addition, the viability at 72 h, 10 µM in [7] and in series [9] was more than 80% in each case. On P-gp (ABCB1) [3], the inhibition at 20 min, 0.5 µM was determined as 30.7%. The inhibition at 20 min, 2.5 µM at P-gp (ABCB1) [2] was found to be 33.9%.
On to `COc1cc(C(=O)N[C@H](c2nc(C(=O)NC3CCCCC3)cs2)C(C)C)cc(OC)c1OC`, for which the “fold change (FC)” value amounted to 0.6 in series [5] and 1 in the series with HEK293. Besides, the inhibition at 20 min, 0.05 µM on P-gp (ABCB1) [14] stood at 20%. For the same compound, at CYP3A4 [12], testing at 25 µM gave an inhibition of 7.03%. For the same compound, the inhibition at 50 µM at CYP3A4 [13] turned out to be 52%. Further, the viability at 72 h, 10 µM in series [7] and in [9] was more than 80% in each case. Moreover, the inhibition at 20 min, 0.5 µM on P-gp (ABCB1) [3] worked out at 18%.
Take `CC(C)[C@H](NC(=O)c1cc(F)c(F)c(F)c1)c1nc(C(=O)NC2CCC(F)(F)CC2)cs1`: the inhibition at 20 min, 0.5 µM on P-gp (ABCB1) [3] was 16.6%. Besides, the inhibition at 20 min, 2.5 µM at P-gp (ABCB1) [2] was determined as 23.3%.
In the case of `COc1cc(C(=O)NC(Cc2ccccc2)c2nc(C(=O)NC3CCC(F)(F)CC3)cs2)cc(OC)c1OC` (stereo not drawn), the results for the “fold change (FC)” value (in series [5]; in the series with HEK293) were 1.7 and 0.5, respectively. Further, the IC50 in [11] came out at 0.76 µM. The “inhibition (INH)” value in series [11] is listed as “Dose-dependent effect”; at Cytochrome P450 3A4 [15], “Not Active”. Further, the inhibition at 50 µM at CYP3A4 [13] amounted to 32.9%. Also, the viability at 72 h, 10 µM in series [7] and in series [9] was more than 80% each time. For the same compound, the inhibition at 20 min, 0.5 µM at P-gp (ABCB1) [3] came to 39.6%. Besides, at P-gp (ABCB1) [2], the inhibition at 20 min, 2.5 µM stood at 42.5%.
Regarding `CC(C)[C@H](NC(=O)c1cccc(N)c1)c1nc(C(=O)Nc2ccccc2C(=O)c2ccccc2)cs1`, the activity at 20 min, 0.5 µM on P-gp (ABCB1) [1] was 308%. The figures for the “fold change (FC)” value (in series [5]; with HEK293) were 17.9 and 0.5, respectively. In addition, at CYP3A4 [12], the inhibition at 25 µM is 43.6%. Moreover, the inhibition at 50 µM on CYP3A4 [13] is 83.3%. Also, the viability at 72 h, 10 µM in series [7] and in series [9] was more than 80% throughout. Besides, the activity at 20 min, 0.05 µM on P-gp (ABCB1) [8] amounted to 376%.
As to `COc1cc(C(=O)N[C@H](c2nc(C(=O)N[C@@H]3CCCc4ccccc43)cs2)C(C)C)cc(OC)c1OC`, the activity at 20 min, 0.5 µM at P-gp (ABCB1) [1] was determined as 33.9%. Further, the entries for the “fold change (FC)” value (in [5]; in the series with HEK293) were 2.9 and 1.4, respectively. For the same compound, the viability at 72 h, 10 µM in series [7] and in series [9] was more than 80% in each case. Besides, on P-gp (ABCB1) [4], the activity at 20 min, 2.5 µM amounted to 31.3%.
As to `COc1ccc(CCN(C)CCCC(C#N)(c2ccc(OC)c(OC)c2)C(C)C)cc1OC` (stereo not drawn), the viability at 72 h, 10 µM in series [7] and in series [9] was more than 80% each time. In addition, the “fold change (FC)” value in the series with HEK293 worked out at 0.9.
As to `O[C@@H](COc1cccc2ncccc12)CN1CCN([C@@H]2c3ccccc3[C@@H]3[C@H](c4ccccc42)C3(F)F)CC1` [ZOSUQUIDAR], the viability at 72 h, 10 µM in [7] and in series [9] was more than 80% each time.
